MC4R antag cAMP = antagonists of human melanocortin 4 receptor (MC4R). MC4R-expressing cells, MTII-stimulated cAMP, LANCE TR-FRET. 360,000 tested, 0.48% active. P32245. inhibition, % at 6.5 µM;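 active = inhibition above its plate's cutoff, the mean of tested wells on that plate plus 3 SD, cut at about 29% in these data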
Target sequence (P32245 whole entry, looked up): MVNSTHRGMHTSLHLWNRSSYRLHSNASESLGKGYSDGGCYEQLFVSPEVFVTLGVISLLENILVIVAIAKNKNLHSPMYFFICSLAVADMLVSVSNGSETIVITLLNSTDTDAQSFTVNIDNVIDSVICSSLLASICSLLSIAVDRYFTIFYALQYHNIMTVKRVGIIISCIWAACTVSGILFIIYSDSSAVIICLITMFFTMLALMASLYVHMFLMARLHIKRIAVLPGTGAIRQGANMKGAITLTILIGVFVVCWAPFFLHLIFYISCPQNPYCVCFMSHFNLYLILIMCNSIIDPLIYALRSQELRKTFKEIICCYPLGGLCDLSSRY
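material = U2OS cells stably expressing human melanocortin 4 receptor (MC4R) | also added = Melanotan II challenge | dosing = single nominal compound dose of 6.5 µM | detection = TR-FRET with Eu-cAMP and labeled anti-cAMP, 671 nm | replication = singlicate | timing = compound 30 min, challenge 1 h, detection 1 h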
beta cell repl = MIN6 beta-cell proliferation induction | MIN6 cells proliferation, ATPlite luminescence, 48 h; cells starved in 0.2% serum; 100% = growth in 10% serum | proliferation, % at 10 µM | 330,000 tested, 0.29% active | AID 2380;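 active = compounds whose signal lies at least 3.5 SD above the mean of all wells on their plate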
HTR2A ag = activates the mouse 5-HT2A serotonin receptor | CHO-K1 mHTR2A beta-arrestin complementation, luminescence; percent of 30 µM serotonin response | activation, % at 7.6 µM | 360,000 tested, 0.66% active;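 active = activation above a run cutoff, the mean activation of all tested compounds plus 3 SD, cut at about 14% in these data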
MC4R ag barr = human MC4R agonism via beta-arrestin; P32245; U2OS MC4R beta-arrestin complementation, luminescence; percent of melanotan II response, DMSO zero; activation, % at 8.9 µM; 360,000 tested, 0.98% active; AID 540308;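 active = activation above a per-plate cutoff, the mean activation of sample wells on that plate plus 3 SD, cut at about 8% in these data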
ANO1 block = inhibitors of mouse TMEM16A calcium-activated chloride channel; Q8BHY3; HEK293 TMEM16A/YFP iodide influx fluorescence, ionomycin; normalized B-score (activity score, 25-100; higher = stronger inhibition) at 10 µM; 310,000 tested, 1.2% active;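 active = ratio plate-corrected score three or more library SD toward inhibition, starting fluorescence score within five deviations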;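 also: score derived from kinetic fluorescence span divided by baseline fluorescence per well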
TMEM16A act = activates or potentiates the mouse TMEM16A chloride channel; HEK293 TMEM16A/YFP-H148Q/I152L, iodide quench fluorescence; active compounds read low; 340,000 tested, 0.3% active; B-score at 10 µM; Q8BHY3; AID 623877;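 active = fluorescence-ratio B-score plate-corrected deviation score at least 3 library SD below zero, with starting fluorescence score within 5 deviations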;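 also: channel opened by trigger with iodide after compound preincubation; score built on the fluorescence ratio of max minus min over baseline; more negative score means more quench and so TMEM16A activation or potentiation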
A number is an active result. A selection: hits, their analogues and other compounds. The true share with any hit is near 3.4%.

How did CCCN1Cc2cccc(C(=O)Nc3ccc4c(c3)OCCO4)c2C1=O do in these assays?
MC4R antag cAMP: inactive; beta cell repl: inactive; HTR2A ag: inactive; MC4R ag barr: inactive; ANO1 block: inactive; TMEM16A act: inactive

How did COc1cccc(-c2sc3ccc(OC)cc3c2-c2ccc(OCCN3CCCC3)cc2)c1 do in these assays?
MC4R antag cAMP: inactive; HTR2A ag: inactive; MC4R ag barr: 27.3; TMEM16A act: inactive

Results for CC(C)(C)C(=O)NC(=S)NNC(=O)c1ccncc1 ?
MC4R antag cAMP: inactive; beta cell repl: inactive; HTR2A ag: inactive; MC4R ag barr: inactive; ANO1 block: inactive; TMEM16A act: inactive

What do the screens show for `Cc1cc(Nc2nc3ccccc3[nH]c2=O)n(-c2ccccc2)n1`?
MC4R antag cAMP: inactive; beta cell repl: inactive; HTR2A ag: inactive; MC4R ag barr: inactive; ANO1 block: inactive; TMEM16A act: inactive

Results for COc1ccc(CC(=O)Nc2ccc3c(c2)CCC3)cc1OC ?
MC4R antag cAMP: inactive; beta cell repl: inactive; HTR2A ag: inactive; MC4R ag barr: inactive; ANO1 block: 25; TMEM16A act: inactive

Results for O=C(COC(=O)c1ccc(O)cc1)Nc1cccc(S(=O)(=O)NC2=NCCC2)c1 ?
MC4R antag cAMP: inactive; beta cell repl: inactive; HTR2A ag: inactive; MC4R ag barr: inactive; TMEM16A act: -31

How did O=C1C(=O)N(c2ccccn2)C(c2cccc([N+](=O)[O-])c2)/C1=C(/O)c1ccc(Br)cc1 (stereo unspecified) do in these assays?
MC4R antag cAMP: inactive; beta cell repl: inactive; HTR2A ag: inactive; MC4R ag barr: inactive; ANO1 block: inactive; TMEM16A act: inactive

How did O=C(CSc1ccccc1)NCCCN1CCOCC1 do in these assays?
MC4R antag cAMP: inactive; beta cell repl: inactive; HTR2A ag: inactive; MC4R ag barr: inactive; ANO1 block: inactive; TMEM16A act: -11

What do the screens show for `O=C(O)c1ccc(S(=O)(=O)Cc2ccccc2)cc1`?
MC4R antag cAMP: inactive; beta cell repl: inactive; HTR2A ag: inactive; MC4R ag barr: inactive; ANO1 block: inactive; TMEM16A act: inactive

How did CN(C)c1ccc(NC(=O)CSc2n[nH]c(-c3ccncc3)n2)cc1 do in these assays?
MC4R antag cAMP: inactive; HTR2A ag: inactive; MC4R ag barr: inactive; TMEM16A act: inactive

Results for O=C(O)/C=C/C(=O)Nc1ccc2nccnc2c1 ?
MC4R antag cAMP: inactive; beta cell repl: inactive; HTR2A ag: inactive; MC4R ag barr: inactive; ANO1 block: 25; TMEM16A act: inactive

Results for CCCc1cc(C(=O)NCc2cccnc2)no1 ?
MC4R antag cAMP: inactive; beta cell repl: inactive; HTR2A ag: inactive; MC4R ag barr: inactive; ANO1 block: inactive; TMEM16A act: inactive

Results for COc1ccc(OCC(O)Cn2c(Br)nc3c2c(=O)[nH]c(=O)n3C)cc1 (stereo unspecified) ?
MC4R antag cAMP: inactive; beta cell repl: inactive; HTR2A ag: inactive; MC4R ag barr: inactive; ANO1 block: inactive; TMEM16A act: -28

How did COc1cccc(-c2sc3cc(OC)c(OC)cc3c2-c2ccc(OCCN3CCCCC3)cc2)c1 do in these assays?
MC4R antag cAMP: inactive; HTR2A ag: inactive; MC4R ag barr: 11.3; TMEM16A act: inactive

Results for O=C(CCl)Nc1ccc(-c2ccccc2)cc1 ?
MC4R antag cAMP: inactive; beta cell repl: inactive; HTR2A ag: inactive; MC4R ag barr: 9.1; ANO1 block: inactive; TMEM16A act: inactive

What do the screens show for `O=C(O)c1cc(-n2nnnc2SCc2ccc([N+](=O)[O-])cc2)ccc1Cl`?
MC4R antag cAMP: inactive; beta cell repl: inactive; HTR2A ag: inactive; MC4R ag barr: inactive; ANO1 block: inactive; TMEM16A act: inactive

How did CN(C)S(=O)(=O)c1ccc(-c2csc(-c3cccnc3)n2)cc1 do in these assays?
MC4R antag cAMP: inactive; beta cell repl: inactive; HTR2A ag: inactive; MC4R ag barr: inactive; ANO1 block: inactive; TMEM16A act: inactive

How did Cc1cccc(C(=O)Oc2ccc(/C=N/NC(=O)c3ccccc3O)cc2)c1 do in these assays?
MC4R antag cAMP: inactive; beta cell repl: inactive; HTR2A ag: inactive; MC4R ag barr: inactive; ANO1 block: inactive; TMEM16A act: inactive

What do the screens show for `COc1ccc(C(=O)Nc2ccc(C)cn2)c(OC)c1`?
MC4R antag cAMP: inactive; beta cell repl: inactive; HTR2A ag: inactive; MC4R ag barr: inactive; ANO1 block: 100; TMEM16A act: inactive

How did CCCNc1nc2c(c(=O)[nH]c(=O)n2C)n1Cc1cccc(Br)c1 do in these assays?
MC4R antag cAMP: inactive; beta cell repl: inactive; HTR2A ag: inactive; MC4R ag barr: inactive; ANO1 block: inactive; TMEM16A act: -5.8

What do the screens show for `O=C(CCCN1C(=O)/C(=C/c2cccs2)SC1=S)NNC(=O)c1ccncc1`?
MC4R antag cAMP: inactive; beta cell repl: inactive; HTR2A ag: inactive; MC4R ag barr: inactive; ANO1 block: inactive; TMEM16A act: inactive

Results for O=C(CC1SC(N2CCCC2)=NC1=O)Nc1ccc(C(=O)NCc2ccc(F)cc2)cc1 (stereo unspecified) ?
MC4R antag cAMP: inactive; beta cell repl: inactive; HTR2A ag: inactive; MC4R ag barr: inactive; TMEM16A act: inactive

How did CCc1noc(C)c1C(=O)N(C)CC(=O)Nc1ccc(Br)cc1C do in these assays?
MC4R antag cAMP: inactive; beta cell repl: inactive; HTR2A ag: inactive; MC4R ag barr: inactive; ANO1 block: inactive; TMEM16A act: inactive

Results for COc1cc(/C=C2\CCC/C(=C\c3ccc(O)c(OC)c3)C2=O)ccc1O ?
MC4R antag cAMP: inactive; beta cell repl: inactive; HTR2A ag: inactive; MC4R ag barr: 30; ANO1 block: inactive; TMEM16A act: inactive

Results for CCC(=O)N1CCCc2cc(S(=O)(=O)N3CCN(c4ncccn4)CC3)ccc21 ?
MC4R antag cAMP: inactive; beta cell repl: inactive; HTR2A ag: 21.4; MC4R ag barr: inactive; ANO1 block: inactive; TMEM16A act: inactive

Results for Cc1ccc(C(=O)N/C(=C\c2ccco2)C(=O)NCCN2CCOCC2)cc1C ?
MC4R antag cAMP: inactive; beta cell repl: inactive; HTR2A ag: inactive; MC4R ag barr: 8.4; ANO1 block: inactive; TMEM16A act: inactive

Results for COc1ccc(NS(=O)(=O)c2cccc(NC(=O)NC3CCCCC3)c2)cc1 ?
MC4R antag cAMP: inactive; beta cell repl: inactive; HTR2A ag: inactive; MC4R ag barr: inactive; ANO1 block: 25; TMEM16A act: inactive

How did Cc1nc2nc(N)nn2c(C)c1C/C=C/c1ccccc1 do in these assays?
MC4R antag cAMP: inactive; beta cell repl: inactive; HTR2A ag: inactive; MC4R ag barr: inactive; ANO1 block: inactive; TMEM16A act: -37

What do the screens show for `CCCCOC(=O)c1ccc(NC(=O)C(=O)NCCN(CC)CC)cc1`?
MC4R antag cAMP: inactive; beta cell repl: inactive; HTR2A ag: inactive; MC4R ag barr: inactive; ANO1 block: inactive; TMEM16A act: inactive

Compound activity as filed in PubChem BioAssay.
